In ChEMBL document CHEMBL1250520, “Antitumor agents. 280. Multidrug resistance-selective desmosdumotin B analogues” (2010):
Calls of active or inactive are those of the source. No cut-off for these calls is given here.

Legend:
[1] = Selectivity ratio of ED50 for human KB cells to ED50 for human KBVIN cells; type: functional
Method in brief: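 Ratio of KB ED50 to KB-VIN ED50. Both values come from a 3-day sulforhodamine B assay with absorbance read at 562 nm. Cells were seeded at 1500–7500 per well and dosed from DMSO-diluted stock. Each ED50 is the mean of at least three independent determinations.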

KB = test: Anticancer activity against human KB cells after 3 days by SRB assay; type: functional; conditions: 72 h, read-out: ED50 (the source's name)
Method in brief: (§1)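 Cells seeded at 1500–7500 per well, compounds added from DMSO-diluted stock, grown 3 days in RPMI-1640 with 25mM HEPES, 0.25% sodium bicarbonate, 10% FBS and kanamycin. Attached cells fixed in cold 50% TCA, stained with 0.4% sulforhodamine B, absorbance read at 562 nm after dye solubilization. ED50 is the 50% growth-reduction concentration, averaged from at least three independent determinations.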

[2] = Anticancer activity against human KBVIN cells after 3 days by SRB assay; type: functional; conditions: 72 h, read-out: ED50 (the source's name); method in brief: as §1
Hep 3B2 = test: Selectivity ratio of GI50 for human Hep3B cells to ED50 vincristine-resistant Hep3B cells; type: functional
[3] = Anticancer activity against human Hep3B cells after 3 days by SRB assay; type: functional, Hep 3B2; conditions: 72 h
[4] = Anticancer activity against vincristine-resistant human Hep3B cells after 3 days by SRB assay; type: functional, Hep 3B2; conditions: 72 h
KBVIN = test: Inhibition of Pgp efflux pump in human KBVIN cells by calcein AM assay; type: cell-based
Method in brief: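 KB-VIN cells, 10,000 per well, were grown 24 h in RPMI-1640 with 5% FBS. They were preincubated with compounds for 30 min at 37°C, then given fresh medium with 1 µM calcein-AM plus compounds for 30 min at 37°C in the dark. After cold PBS wash and hypotonic Tris-HCl lysis, fluorescence was read at Ex 494/Em 517 nm. Data pooled from two or more independent experiments.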

| EC50 (KB) [µM] | Compound | Ratio ED50 [1] | EC50 [2] [µM] | RatioGI50 (Hep 3B2) | GI50 [3] [µM] | GI50 [4] [µM] | inhibition (KBVIN) |
| --- | --- | --- | --- | --- | --- | --- | --- |
| 3.1 | CCC1=C(O)c2c(oc(-c3cccc(C)c3C)cc2=O)C(CC)(CC)C1=O | 4 | 0.85 |  |  |  |  |
| > 46.5 | CCC1=C(O)c2c(oc(-c3ccc(CBr)cc3)cc2=O)C(CC)(CC)C1=O | >2 | 27.9 |  |  |  |  |
| 40.5 | CCC1=C(O)c2c(oc(-c3ccc(F)c(C)c3)cc2=O)C(CC)(CC)C1=O | 24 | 1.62 |  |  |  |  |
| 14.5 | CCC1=C(O)c2c(oc(-c3cc(C)ccc3C)cc2=O)C(CC)(CC)C1=O | 4 | 3.41 |  |  |  |  |
| 20.6 | CCC1=C(O)c2c(oc(-c3ccc(O)cc3)cc2=O)C(CC)(CC)C1=O | 1 | 20.6 |  |  |  |  |
| 28.5 | CCC1=C(O)c2c(oc(-c3ccc(OC)c(C)c3)cc2=O)C(CC)(CC)C1=O | 273 | 0.1 |  |  |  |  |
| 33 | CCC1=C(O)c2c(oc(-c3ccc(F)cc3)cc2=O)C(CC)(CC)C1=O | 18 | 1.85 |  |  |  |  |
| > 53 | CCCc1ccc(-c2cc(=O)c3c(o2)C(CC)(CC)C(=O)C(CC)=C3O)cc1 | >4 | 12.2 |  |  |  |  |
| 21.9 | CCC1=C(O)c2c(oc(-c3ccc(CC)cc3)cc2=O)C(CC)(CC)C1=O [6,8,8-TRIETHYL-4-ETHYL DESMOSDUMOTIN B] | 320 | 0.07 | 8.5 | 6.09 | 0.72 | Active |
| > 56.2 | CCC1=C(O)c2c(oc(-c3cccc(F)c3)cc2=O)C(CC)(CC)C1=O | >18 | 3.09 |  |  |  |  |
| 47.3 | CCC1=C(O)c2c(oc(-c3cc(C)ccc3F)cc2=O)C(CC)(CC)C1=O | 15 | 3.24 |  |  |  |  |
| > 52.4 | CCC1=C(O)c2c(oc(-c3ccc(COC)cc3)cc2=O)C(CC)(CC)C1=O | 15 | 3.4 |  |  |  |  |
| 35.2 | CCC1=C(O)c2c(oc(-c3cccc(OC)c3OC)cc2=O)C(CC)(CC)C1=O | 9 | 4.02 |  |  |  |  |
| 36.6 | CCC1=C(O)c2c(oc(-c3cc(C)c(OC)cc3C)cc2=O)C(CC)(CC)C1=O | 5 | 7.58 |  |  |  |  |
| 39 | CCC1=C(O)c2c(oc(-c3ccc(C)c(Cl)c3)cc2=O)C(CC)(CC)C1=O | 18 | 2.15 |  |  |  |  |
| 44.6 | CCOc1cccc(-c2cc(=O)c3c(o2)C(CC)(CC)C(=O)C(CC)=C3O)c1OCC | 1.4 | 31.7 |  |  |  |  |
| > 56.2 | CCC1=C(O)c2c(oc(-c3ccccc3F)cc2=O)C(CC)(CC)C1=O | >14 | 3.93 |  |  |  |  |
|  | CC[C@]1(O)C[C@H]2CN(CCc3c([nH]c4ccccc34)[C@@](C(=O)OC)(c3cc4c(cc3OC)N(C=O)[C@H]3[C@@](O)(C(=O)OC)[C@H](OC(C)=O)[C@]5(CC)C=CCN6CC[C@]43[C@@H]65)C2)C1 [VINCRISTINE] |  |  |  | 0.0029 | 6.86 |  |
| 5.43 | CCC1=C(O)c2c(oc(-c3ccc(OC)c(C)c3C)cc2=O)C(CC)(CC)C1=O | 20 | 0.28 |  |  |  |  |
| 45.2 | CCC1=C(O)c2c(oc(-c3cc(OC)cc(OC)c3)cc2=O)C(CC)(CC)C1=O | 14 | 3.27 |  |  |  |  |
| 46.7 | CCC1=C(O)c2c(oc(-c3cc(OC)c(OC)c(OC)c3)cc2=O)C(CC)(CC)C1=O | 8 | 5.6 |  |  |  |  |
| 14.7 | CCC1=C(O)c2c(oc(-c3ccc(OC)c(OC)c3)cc2=O)C(CC)(CC)C1=O | 15 | 1 |  |  |  |  |
| 8.8 | CCC1=C(O)c2c(oc(-c3cc(OC)ccc3OC)cc2=O)C(CC)(CC)C1=O | 4 | 2.51 |  |  |  |  |
| 21.8 | CCC1=C(O)c2c(oc(-c3cc(Cl)c(OC)c(OC)c3)cc2=O)C(CC)(CC)C1=O | 3 | 8.4 |  |  |  |  |
| 24.9 | CCC1=C(O)c2c(oc(-c3ccc(OC)c(Cl)c3)cc2=O)C(CC)(CC)C1=O | 18 | 1.37 |  |  |  |  |
| 35.7 | CCC1=C(O)c2c(oc(-c3ccc(C(F)(F)F)cc3)cc2=O)C(CC)(CC)C1=O | 3.5 | 10.3 |  |  |  |  |
| 49.7 | CCC1=C(O)c2c(oc(-c3cccc(C)c3)cc2=O)C(CC)(CC)C1=O | 14 | 3.69 |  |  |  |  |
| 20.9 | CCC1=C(O)c2c(oc(-c3ccc(OC)cc3C)cc2=O)C(CC)(CC)C1=O | 8 | 2.62 |  |  |  |  |

| EC50 (KB) [µM] | Compound | Ratio ED50 [1] | EC50 [2] [µM] | RatioGI50 (Hep 3B2) | GI50 [3] [µM] | GI50 [4] [µM] | inhibition (KBVIN) |
| --- | --- | --- | --- | --- | --- | --- | --- |
| 8.2 | CCC1=C(O)c2c(oc(-c3cc(C)c(C)cc3C)cc2=O)C(CC)(CC)C1=O | 2 | 4.37 |  |  |  |  |
| 41.2 | CCC1=C(O)c2c(oc(-c3ccc(C)cc3C)cc2=O)C(CC)(CC)C1=O | 5 | 8.52 |  |  |  |  |
| 10 | CCC1=C(O)c2c(oc(-c3ccc(O)c(O)c3)cc2=O)C(CC)(CC)C1=O | 2 | 5.41 |  |  |  |  |
| > 48.1 | CCC1=C(O)c2c(oc(-c3ccc(Br)cc3)cc2=O)C(CC)(CC)C1=O | 3 | 15.7 |  |  |  |  |
| 28.1 | CCC1=C(O)c2c(oc(-c3ccc(C)c(F)c3)cc2=O)C(CC)(CC)C1=O | 10 | 2.95 |  |  |  |  |
| 45.6 | CCC1=C(O)c2c(oc(-c3ccccc3C(F)(F)F)cc2=O)C(CC)(CC)C1=O | 1 | 43.1 |  |  |  |  |
| 13.3 | CCC1=C(O)c2c(oc(-c3cccc(OC)c3)cc2=O)C(CC)(CC)C1=O | 11 | 1.22 |  |  |  |  |
| > 50.5 | CCCOc1ccc(-c2cc(=O)c3c(o2)C(CC)(CC)C(=O)C(CC)=C3O)cc1 | >2 | 29.2 |  |  |  |  |
| 39.2 | CCC1=C(O)c2c(oc(-c3ccc(C)cc3)cc2=O)C(CC)(CC)C1=O [6,8,8-TRIETHYL-4-METHYL DESMOSDUMOTIN B] | 460 | 0.08 | 21 | 7.31 | 0.35 | Active |
| 35.7 | CCC1=C(O)c2c(oc(-c3cccc(C(F)(F)F)c3)cc2=O)C(CC)(CC)C1=O | 6.6 | 5.42 |  |  |  |  |
| 17.7 | CCC1=C(O)c2c(oc(-c3ccc(OC)cc3)cc2=O)C(CC)(CC)C1=O | 26 | 0.68 |  |  |  |  |
| 35.5 | CCC1=C(O)c2c(oc(-c3ccc(C)c(C)c3)cc2=O)C(CC)(CC)C1=O | 50 | 0.71 |  |  |  |  |
| 6.5 | CCC1=C(O)c2c(oc(-c3ccc(O)c(C)c3C)cc2=O)C(CC)(CC)C1=O | 2 | 2.75 |  |  |  |  |
|  | CC(=O)O[C@H]1C(=O)[C@@]2(C)[C@H]([C@H](OC(=O)c3ccccc3)[C@]3(O)C[C@H](OC(=O)[C@H](O)[C@@H](NC(=O)c4ccccc4)c4ccccc4)C(C)=C1C3(C)C)[C@]1(OC(C)=O)CO[C@@H]1C[C@@H]2O [PACLITAXEL] |  |  |  | 0.0004 | 16.2 |  |
| 29.3 | CCC1=C(O)c2c(oc(-c3ccc(C(C)(C)C)cc3)cc2=O)C(CC)(CC)C1=O | 2 | 17.4 |  |  |  |  |
| 8.13 | CCC1=C(O)c2c(oc(-c3ccc(C(C)C)cc3)cc2=O)C(CC)(CC)C1=O |  | 1.08 |  |  |  |  |
| > 47.4 | CCC1=C(O)c2c(oc(-c3cccc(OC(F)(F)F)c3)cc2=O)C(CC)(CC)C1=O | >5 | 9.95 |  |  |  |  |
| 40.9 | CCC1=C(O)c2c(oc(-c3ccccc3C)cc2=O)C(CC)(CC)C1=O [6,8,8-TRIETHYL-2-METHYL DESMOSDUMOTIN B] | 17 | 2.41 |  |  |  |  |
| 9.4 | CCC1=C(O)c2c(oc(-c3ccc(OC)c(OC)c3OC)cc2=O)C(CC)(CC)C1=O | 6 | 1.57 |  |  |  |  |
| 26.7 | CCC1=C(O)c2c(oc(-c3ccc(OC)c(F)c3)cc2=O)C(CC)(CC)C1=O | 250 | 0.1 |  |  |  |  |
| > 52.4 | CCOc1ccc(-c2cc(=O)c3c(o2)C(CC)(CC)C(=O)C(CC)=C3O)cc1 | >7 | 7.54 |  |  |  |  |
| 45.5 | CCC1=C(O)c2c(oc(-c3cc(C)cc(C)c3)cc2=O)C(CC)(CC)C1=O | 100 | 0.45 |  |  |  |  |
| 111 | CCCCc1ccc(-c2cc(=O)c3c(o2)C(CC)(CC)C(=O)C(CC)=C3O)cc1 | 3 | 37 |  |  |  |  |
| 40.8 | CCC1=C(O)c2c(oc(-c3ccccc3OC)cc2=O)C(CC)(CC)C1=O | 13 | 3.26 |  |  |  |  |
| 18.3 | CCC1=C(O)c2c(oc(-c3cc(C)c(O)c(C)c3)cc2=O)C(CC)(CC)C1=O | 2 | 8.9 |  |  |  |  |
| 36.5 | CCC1=C(O)c2c(oc(-c3ccc(OC(F)(F)F)cc3)cc2=O)C(CC)(CC)C1=O | 4 | 9.95 |  |  |  |  |
| > 52.1 | CCC1=C(O)c2c(oc(-c3ccc(SC)cc3)cc2=O)C(CC)(CC)C1=O | >38 | 1.38 |  |  |  |  |
